Series [1] in a line: Lipophilicity, log P of the compound at pH 7. The format is physicochemical. Particulars: buffer.
The test system of series [2] is Liver microsome. As to the kind of experiment: Intrinsic clearance in rat liver microsomes assessed per mg of protein. The format is ADME. Set-up: unit not given here. In short, it runs like this: (§1)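 Stability assessed in human, rat and mouse liver microsomes; intrinsic clearance expressed per mg microsomal protein.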
The next series has as its system Liver. As to the kind of experiment: Intrinsic clearance in mouse liver microsomes assessed per mg of protein. The format is ADME. Set-up: unit not given here. In outline:
as §1

A short description of series [3]: Aqueous solubility of the compound. The format is physicochemical.
Series [4] in a line: Permeability from apical to basolateral side in human Caco2 cells. Particulars: Caco-2, read-out: permeability. The format is ADME, cell-based.
Series [5] relates to Liver microsome. As to the kind of experiment: Intrinsic clearance in human liver microsomes assessed per mg of protein. The class given is ADME. Details: unit not given here. In short, it runs like this:
as §1

Series [6] is described as follows: Permeability from basolateral to apical side in human Caco2 cells. The class given is ADME, cell-based. Particulars: Caco-2, read-out: permeability.
The target of series [7] is T1, Kynurenine 3-monooxygenase (Homo sapiens, UniProt O15229). As to the kind of experiment: Inhibition of human KMO assessed as conversion of kynurenine to 3-hydroxykynurenine by LC-MS/MS analysis.
T1 sequence (O15229 whole entry): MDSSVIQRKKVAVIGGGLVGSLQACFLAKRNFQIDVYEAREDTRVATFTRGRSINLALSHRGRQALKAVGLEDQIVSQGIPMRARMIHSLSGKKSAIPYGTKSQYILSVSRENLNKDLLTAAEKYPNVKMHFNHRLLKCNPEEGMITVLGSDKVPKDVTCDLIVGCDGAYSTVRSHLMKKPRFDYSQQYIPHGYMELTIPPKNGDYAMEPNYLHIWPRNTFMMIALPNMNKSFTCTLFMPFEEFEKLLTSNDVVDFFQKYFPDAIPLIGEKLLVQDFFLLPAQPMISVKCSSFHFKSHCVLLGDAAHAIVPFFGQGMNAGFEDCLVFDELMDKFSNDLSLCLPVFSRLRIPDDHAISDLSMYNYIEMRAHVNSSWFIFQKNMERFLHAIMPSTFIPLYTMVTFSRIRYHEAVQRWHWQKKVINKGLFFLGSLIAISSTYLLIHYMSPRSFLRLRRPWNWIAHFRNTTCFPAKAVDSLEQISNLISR
For series [8], the target named is T2, Kynurenine 3-monooxygenase (Rattus norvegicus, UniProt O88867). Description: Inhibition of rat KMO assessed as conversion of kynurenine to 3-hydroxykynurenine by LC-MS/MS analysis. In outline:
(§2)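 Mitochondrial fractions from mouse or rat liver tissue used as KMO source. Conversion of kynurenine to 3-hydroxykynurenine quantified by LC-MS/MS; IC50 averaged from triplicate tests.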

For series [9], the target named is T2, Kynurenine 3-monooxygenase. Description: Inhibition of KMO in rat microglia cells. The class given is cell-based. In outline:
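Freshly isolated neonatal rat microglial cultures, induced to express KMO by a pro-inflammatory protocol. Exogenous KYN added; conversion to 3-HK monitored by mass spectrometry.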

Series [10] deals with Kynurenine 3-monooxygenase (Mus musculus, UniProt Q91WN4). As to the kind of experiment: Inhibition of mouse KMO assessed as conversion of kynurenine to 3-hydroxykynurenine by LC-MS/MS analysis. In short, it runs like this: as §2
Kynurenine 3-monooxygenase (Mus musculus, UniProt Q91WN4), sequence (Q91WN4 whole entry): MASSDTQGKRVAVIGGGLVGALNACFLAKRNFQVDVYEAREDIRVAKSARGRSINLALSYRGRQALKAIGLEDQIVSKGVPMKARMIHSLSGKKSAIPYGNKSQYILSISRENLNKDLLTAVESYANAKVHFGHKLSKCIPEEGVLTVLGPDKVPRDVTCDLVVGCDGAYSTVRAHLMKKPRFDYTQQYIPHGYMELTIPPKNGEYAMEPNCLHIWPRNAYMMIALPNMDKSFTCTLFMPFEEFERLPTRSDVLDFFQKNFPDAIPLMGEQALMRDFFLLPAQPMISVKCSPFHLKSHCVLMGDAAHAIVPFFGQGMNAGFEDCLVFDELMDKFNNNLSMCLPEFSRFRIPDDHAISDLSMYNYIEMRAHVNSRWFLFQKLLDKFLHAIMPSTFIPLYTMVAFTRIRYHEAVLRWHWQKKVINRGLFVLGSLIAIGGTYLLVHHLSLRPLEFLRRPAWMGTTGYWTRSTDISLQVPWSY
The target in series [11] is T1, Kynurenine 3-monooxygenase. As to the kind of experiment: Inhibition of human KMO transfected in CHO cells assessed as conversion of kynurenine to 3-hydroxykynurenine by LC-MS/MS analysis. The class given is cell-based.
Series [12] addresses T1, Kynurenine 3-monooxygenase. As to the kind of experiment: Inhibition of KMO in human PBMC.
The target in series [13] is T1, Kynurenine 3-monooxygenase. Description: Inhibition of KMO (unknown origin).

The structures appear in SMILES notation. pIC50: −log10 of the molar value. Converted amounts (≈) assume the structure as drawn.

T2 sequence (O88867 whole entry): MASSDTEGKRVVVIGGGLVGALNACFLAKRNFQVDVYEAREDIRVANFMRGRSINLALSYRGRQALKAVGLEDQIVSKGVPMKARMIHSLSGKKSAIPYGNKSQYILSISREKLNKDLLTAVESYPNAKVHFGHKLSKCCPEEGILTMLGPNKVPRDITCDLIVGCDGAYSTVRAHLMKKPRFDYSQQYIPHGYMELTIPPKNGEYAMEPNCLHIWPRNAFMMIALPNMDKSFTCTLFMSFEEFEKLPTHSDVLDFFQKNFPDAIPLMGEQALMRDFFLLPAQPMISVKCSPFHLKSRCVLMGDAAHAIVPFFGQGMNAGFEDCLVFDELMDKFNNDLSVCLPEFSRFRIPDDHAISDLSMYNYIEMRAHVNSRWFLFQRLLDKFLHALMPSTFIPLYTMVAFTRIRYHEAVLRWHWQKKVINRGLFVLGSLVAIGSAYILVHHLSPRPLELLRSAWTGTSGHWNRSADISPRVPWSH

For `O=C(O)c1cc(-c2cc(Cl)cc(Cl)c2)ncn1`, the logD in series [1] stood at 1.15.
As for `O=C(O)c1cc(-c2ccc(C(F)(F)F)c(Cl)c2)ncn1`, the logD in series [1] was 1.35.
On to `CC(C)Oc1ccc(-c2cc(C(=O)O)ncn2)cc1Cl`, for which the CLH with Liver microsome [2], with Liver and in the series on Liver microsome [5] was under 0.02 throughout. The solubility in series [3] was over 1000 µg/mL. Besides, the Papp A→B in series [4] is 16.5 ×10⁻⁶ cm/s. In [1], this molecule returned a logD of 1.28. Also, in series [6], the Papp B→A is 21.2 ×10⁻⁶ cm/s.
The molecule `O=C(O)c1cc(-c2ccc(F)c(Cl)c2)ncn1` showed a logD in series [1] of 0.41.
For the molecule `CC(=O)Nc1cc(-c2ccc(Cl)c(Cl)c2)ncn1`, the pIC50 in series [7] was under 5.00.
Turning to `O=C(O)c1cc(-c2cc(Cl)c3occc3c2)ncn1`, the CLH with Liver microsome [2], with Liver and with Liver microsome [5] was under 0.02 each time. The amount in solution in series [3] (solubility) came to 820 µg/mL (≈ 2.99 mM). Also, the Papp A→B in series [4] came to 21.9 ×10⁻⁶ cm/s. The same molecule had a log distribution coefficient (logD) in series [1] of 0.85. Also, in [6], the Papp B→A came to 41 ×10⁻⁶ cm/s.
Take `O=c1[nH]ccn1-c1cc(-c2ccc(Cl)c(Cl)c2)ncn1`: the negative logarithm of the IC50 (pIC50) in [7] was under 5.00.
Molecule `O=C(O)c1cc(-c2cccc(Cl)c2F)ncn1` registered a pH-dependent lipophilicity (logD) in [1] of -0.34.
Regarding `Cn1nnc(-c2cc(-c3ccc(Cl)c(Cl)c3)ncn2)n1`, the pIC50 in [7] is under 5.00.
In the case of `O=C(O)c1cc(-c2ccc(OC(F)(F)F)c(Cl)c2)ncn1`, the CLH in the series on Liver microsome [2], in the series with Liver and in the series with Liver microsome [5] was under 0.02 in each case. In series [3], the solubility was over 1000 µg/mL. Also, the Papp A→B in series [4] came to 10.5 ×10⁻⁶ cm/s. In addition, the pIC50 in series [8] is 7.77; in series [9] it was under 6.00. Moreover, the log distribution coefficient (logD) in series [1] amounted to 1.77. Also, in series [6], the Papp B→A stood at 17.1 ×10⁻⁶ cm/s.
On to `O=C(O)c1cc(-c2ccc(Cl)c(Cl)c2)ncn1`, for which the pIC50 in [10] is 8.22; in series [11] it was 7.48; in series [7], 9.22; in series [8] it was 8.49; in series [12], 7.14; in series [9] it was 6.98. In series [3], this molecule gave a solubility of 740 µg/mL (≈ 2.75 mM). Besides, in series [4], the Papp A→B came out at 41.4 ×10⁻⁶ cm/s. In addition, the logD in series [1] came to 1.12. Further, the Papp B→A in [6] was 32.4 ×10⁻⁶ cm/s.
`O=C(O)c1cc(-c2ccc(F)c(F)c2)ncn1`: the pIC50 in series [10] was 8.82; in [8], 8.70; in series [9], 7.07. In [3], this molecule gave a solubility of over 1000 µg/mL. In addition, the Papp A→B in series [4] was determined as 13.6 ×10⁻⁶ cm/s. The molecule also showed a logD in series [1] of -0.45. For the same molecule, in series [6], the Papp B→A came out at 26 ×10⁻⁶ cm/s.
Consider `O=C(O)c1cc(-c2ccc(OC3CCCCC3)c(Cl)c2)ncn1`, for which the CLH with Liver microsome [2], in the series with Liver and in the series on Liver microsome [5] was under 0.02 in each case. Besides, in series [3], the solubility was found to be 500 µg/mL (≈ 1.5 mM).
Turning to `O=C(O)[C@H]1C[C@@H]1C(=O)c1ccc(Cl)c(Cl)c1`, in [13], the negative logarithm of the IC50 (pIC50) was 7.70.
Consider `Cc1ccc(-c2cc(C(=O)O)ncn2)cc1Cl`, for which the negative-log IC50 (pIC50) in series [10] is 8.21; in [8] it was 8.39; in series [9], 7.00. The solubility in series [3] was over 1000 µg/mL. Besides, in [4], the Papp A→B is 24 ×10⁻⁶ cm/s. In series [1], the logD came to 0.8. Moreover, the Papp B→A in series [6] worked out at 35.3 ×10⁻⁶ cm/s.
As to `O=C(O)c1cc(-c2cccc(C(F)(F)F)c2)ncn1`, the logD in [1] was determined as 0.36.
Molecule `O=C(O)c1cc(-c2cccc(F)c2)ncn1` registered a logD in series [1] of -0.8.
On the same count and under the same terms, the same measure for `Cc1ccc(-c2cc(C(=O)O)ncn2)cc1F`: -0.33.
On to `COc1ccc(-c2cc(C(=O)O)ncn2)cc1Cl`, for which, in [3], the solubility is over 1000 µg/mL. The Papp A→B in [4] is 15.8 ×10⁻⁶ cm/s. The logD in series [1] is 0.28. In addition, in series [6], the Papp B→A was 31.3 ×10⁻⁶ cm/s.
With `O=C(O)c1cc(-c2ccc(OC3COC3)c(Cl)c2)ncn1`, the CLH in the series on Liver microsome [2], in the series with Liver and with Liver microsome [5] was under 0.02 throughout. This molecule returned a solubility in series [3] of over 1000 µg/mL.
In the case of `O=C(O)c1cc(-c2ccc(Cl)c(F)c2)ncn1`, in series [1], the logD came out at 0.4.
Turning to `CS(=O)(=O)Nc1cc(-c2ccc(Cl)c(Cl)c2)ncn1`, the negative logarithm of the IC50 (pIC50) in [7] is under 5.00.
In series [1], `COc1cc(-c2cc(C(=O)O)ncn2)ccc1Cl` yielded a pH-dependent lipophilicity (logD) of 0.59.
Regarding `O=C(O)c1cc(-c2ccc(OC3CCCC3)c(Cl)c2)ncn1`, the CLH with Liver microsome [2], with Liver and in the series on Liver microsome [5] was under 0.02 each time. In series [3], this molecule showed a solubility of over 1000 µg/mL. For the same molecule, the Papp A→B in series [4] came out at 20.5 ×10⁻⁶ cm/s. In series [1], this molecule gave a logD of 2.18. For the same molecule, the Papp B→A in [6] turned out to be 16.7 ×10⁻⁶ cm/s.
Turning to `O=C(O)c1cc(-c2ccc(F)cc2F)ncn1`, the logD in series [1] is -0.88.
On the same count and under the same terms, the same measure for `O=C(O)c1cc(-c2ccc(F)c(C(F)(F)F)c2)ncn1`: 0.45.
Regarding `Clc1ccc(-c2cc(-n3ccnc3)ncn2)cc1Cl`, in series [7], the pIC50 is under 5.00.
As for `O=C(O)c1cc(-c2ccc(OCC3CC3)c(Cl)c2)ncn1`, the CLH with Liver microsome [2], with Liver and with Liver microsome [5] was under 0.02 each time. In [3], this molecule yielded a solubility of over 1000 µg/mL.
Regarding `Clc1ccc(-c2cc(-n3cccn3)ncn2)cc1Cl`, the negative-log IC50 (pIC50) in [7] was under 5.00.
On the same count and under the same terms, the same measure for `O=C(Nc1cc(-c2ccc(Cl)c(Cl)c2)ncn1)c1ccccc1`: under 5.00.
Molecule `O=C(O)c1cc(-c2ccc(Cl)cc2F)ncn1` registered a logD in [1] of 0.44.
On the same count and under the same terms, the same measure for `O=C(O)c1cc(-c2cccc(Cl)c2)ncn1`: 0.12; for `Cc1cccc(-c2cc(C(=O)O)ncn2)c1`: -0.19.
As for `O=C(O)c1cc(-c2ccc(OC3CCC3)c(Cl)c2)ncn1`, the CLH with Liver microsome [2], with Liver and in the series on Liver microsome [5] was under 0.02 each time. In series [3], this molecule gave a solubility of over 1000 µg/mL. This molecule also returned a logD in [1] of 1.19.
As to `O=C(O)c1cc(-c2ccc(Cl)cc2)ncn1`, in [1], the logD was -0.11.
On to `Cn1ccn(-c2cc(-c3ccc(Cl)c(Cl)c3)ncn2)c1=O`, for which the pIC50 in [7] was under 5.00.
The molecule `O=C(O)c1cc(-c2ccccc2)ncn1` came in with a logD in [1] of -0.98.
